Structures are written as SMILES. Calls of active or inactive are those of the source.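 The calls were made as follows, unless noted: active = viability at or under a set limit in both replicates, limit being median viability minus 3 SD (cut at about 48% in these data, passing the limit was not always enough); inconclusive = at or under the limit in just one replicate; inactive = at or above the limit in both replicates.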

What is called viability is a read-out of living cells in per cent, often relative to untreated cells. By inhibition is commonly meant the change of the read-out against control, counted positive when it falls.

Test [1] in a line: reducers of endogenous Her2 protein level, primary screen, SKBR3 breast tumor cells, AlphaScreen, ATP viability (AID 461;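 active = Her2 level under about 52% in both replicate screens, with viability over 70% of control, limit read from the data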;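 as to Her2 level: lower value means less Her2 protein in the cells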;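 as to viability: percent of carrier control wells set as 100% viability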). The note with it: 18-24 h, measured here: SKBR3 viability, ATP luminescence, at 10 µM. (In general: In Alpha technology, singlet oxygen from a donor bead excites a nearby acceptor bead.)
For test [2], the target named is Receptor tyrosine-protein kinase erbB-2 (Homo sapiens) (UniProt P04626). Described as above. The conditions noted are these: 18-24 h, at 10 µM, stronger effect = lower value.
A short description of test [3]: SK-BR-3 cell growth inhibitors, pilot screen, 24 h, human (AID 572;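 active = viability at or below 10% of carrier control in both of two separate runs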;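 also: compound exposure lasted between 18 and 24 h rather than exactly 24 h; 100% = carrier-treated control wells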). The conditions noted are these: SK-BR-3 viability, CellTiter-Glo luminescence, at 10 µM, stronger effect = lower value. Background: ATP-based viability assays read luminescence as a measure of living cells.
Test [4] can be described thus: HUVEC growth inhibition – cell-based, human, primary screen (AID 575;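 active = viability at or below 30% in both replicate assays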;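 also: 100% = median of untreated cell wells with 0.1% DMSO on each plate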). The note with it: HUVEC proliferation, CellTiter-Glo luminescence, 72 h; at 10 µM; stronger effect = lower value. In short, it runs like this: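 Timing: 72 h treatment at 37 °C; material: HUVEC primary cells; technique: CellTiter-Glo luminescence measuring cellular ATP; controls: vehicle and MePR control wells; measure: percent of median DMSO-control luminescence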

Test [5] is described as follows: growth inhibitors of H69AR lung tumor, primary screen, human, duplicate replicates (AID 580).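 Also: 100% = mean luminescence of untreated wells and 0% = no signal.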 The conditions noted are these: H69AR lung tumor cells viability, ATP luminescence, 72 h; at 10 µM; stronger effect = lower value.
Test [6] is described as follows: reversal of MRP1-mediated doxorubicin resistance, pilot screen, H69AR cells, doxorubicin co-treatment (AID 601;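 active = viability loss from added drug above about 55%, and viability with drug at most 40%, in both replicates, limit read from the data, passing the limit was not always enough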). The note with it: CellTiter-Glo, 72 h, at 10 µM; for differential viability (reversal): stronger effect = higher value.
The nature of test [7]: 384-well plate pilot, post-Golgi transport modulator project, inhibition of yeast transport mutant growth (AID 636; in the data active = inhibition above about 31%). The conditions noted are these: absorbance 615 nm, about 18 h, stronger effect = higher value.
A short description of test [8]: growth suppression of yeast trafficking mutant, preliminary HTS, modulators of trafficking downstream of Golgi apparatus project, 1536-format plate, OD 615 nm (AID 637; in the data active = inhibition above about 30%). The note with it: yeast transport mutant growth, absorbance 615 nm, 18 h; stronger effect = higher value.
The mark [9] stands for this setting: H69AR cells + 2 uM doxorubicin, measured here: viability with 2 uM doxorubicin, stronger effect = lower value.
Setting [10] is: H69AR cells, compound alone cytotoxicity.

Receptor tyrosine-protein kinase erbB-2 (Homo sapiens), sequence (P04626 whole entry, looked up): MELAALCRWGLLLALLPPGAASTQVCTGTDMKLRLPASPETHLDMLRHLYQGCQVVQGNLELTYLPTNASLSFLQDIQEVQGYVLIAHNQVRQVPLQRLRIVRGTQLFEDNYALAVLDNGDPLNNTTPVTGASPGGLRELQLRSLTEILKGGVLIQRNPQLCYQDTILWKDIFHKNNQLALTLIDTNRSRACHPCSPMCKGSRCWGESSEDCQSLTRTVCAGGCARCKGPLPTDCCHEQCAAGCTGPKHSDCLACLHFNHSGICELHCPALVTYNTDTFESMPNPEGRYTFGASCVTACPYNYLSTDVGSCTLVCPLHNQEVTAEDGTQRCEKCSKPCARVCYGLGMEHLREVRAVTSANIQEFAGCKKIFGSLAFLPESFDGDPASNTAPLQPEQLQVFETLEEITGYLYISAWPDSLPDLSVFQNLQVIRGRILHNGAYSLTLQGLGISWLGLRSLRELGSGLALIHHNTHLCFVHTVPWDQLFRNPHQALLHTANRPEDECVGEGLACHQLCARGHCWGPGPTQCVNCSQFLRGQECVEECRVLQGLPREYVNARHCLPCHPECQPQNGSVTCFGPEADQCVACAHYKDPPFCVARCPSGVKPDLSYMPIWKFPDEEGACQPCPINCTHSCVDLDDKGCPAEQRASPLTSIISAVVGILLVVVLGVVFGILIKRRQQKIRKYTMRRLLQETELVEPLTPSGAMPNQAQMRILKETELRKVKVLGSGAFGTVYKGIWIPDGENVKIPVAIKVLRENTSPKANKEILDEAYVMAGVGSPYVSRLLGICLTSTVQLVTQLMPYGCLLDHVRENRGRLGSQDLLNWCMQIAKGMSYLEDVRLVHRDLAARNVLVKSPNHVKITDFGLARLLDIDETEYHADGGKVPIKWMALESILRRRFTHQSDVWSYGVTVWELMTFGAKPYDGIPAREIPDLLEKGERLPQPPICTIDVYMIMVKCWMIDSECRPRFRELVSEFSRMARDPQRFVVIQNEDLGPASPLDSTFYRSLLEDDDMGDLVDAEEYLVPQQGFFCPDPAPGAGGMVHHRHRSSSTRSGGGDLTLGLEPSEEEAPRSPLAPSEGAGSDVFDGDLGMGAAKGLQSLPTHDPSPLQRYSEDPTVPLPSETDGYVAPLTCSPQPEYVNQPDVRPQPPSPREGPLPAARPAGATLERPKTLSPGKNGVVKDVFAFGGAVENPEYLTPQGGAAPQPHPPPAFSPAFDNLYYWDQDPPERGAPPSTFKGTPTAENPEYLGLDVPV

In the case of `CCSC1=NCN(CCCC(=O)O)CN1`, the viability in test [1] was 118%; in test [3] it was 118% (inactive); in test [4] it was 96.3% (inactive); in test [5], 99.9% (inactive); in test [6] (setting [9]), 102%; in test [6] (setting [10]), 99.9%. The Her2 level in test [2] was 100% (inactive). Also, the differential viability (reversal) in test [6] (H69AR cells + 2 uM doxorubicin) was -1.83% (inactive). The inhibition is 0.13% (inactive) in test [7] and -0.16% (inactive) in test [8].
In the case of `CCN(CC)CCCN1C(=O)C(=O)/C(=C(/O)c2ccccc2)C1c1ccccn1` (stereo not given), the viability in test [1] was 96.5%; in test [3], 96.5% (inactive); in test [4], 111% (inactive); in test [5] it was 96% (inactive); in test [6] (setting [9]), 89.7%; in test [6] (setting [10]), 96%. Also, the Her2 level in test [2] was 100% (inactive). The differential viability (reversal) in test [6] (H69AR cells + 2 uM doxorubicin) was 6.26% (inactive). In addition, the inhibition in test [7] is -1.35% (inactive); in test [8] it was -4.92% (inactive).
`COC(=O)C1=C(C)n2nnnc2NC1c1ccc(Cl)cc1` (stereo not given): the viability in test [1] is 92%; in test [3] it was 92% (inactive); in test [4], 90.4% (inactive); in test [5], 95.3% (inactive); in test [6] (setting [9]) it was 86.8%; in test [6] (setting [10]), 95.3%. Moreover, the Her2 level in test [2] is 107% (inactive). The differential viability (reversal) in test [6] (H69AR cells + 2 uM doxorubicin) was 8.47% (inactive). Moreover, the inhibition is -0.39% (inactive) in test [7] and 1.83% (inactive) in test [8].
Turning to `COc1cc(Cl)c(C)cc1NC(=O)COC(=O)c1cnc(C)cn1`, the viability in test [1] is 108%; in test [3], 108% (inactive); in test [4] it was 95.1% (inactive); in test [5] it was 97% (inactive); in test [6] (setting [9]), 99.3%; in test [6] (setting [10]) it was 97%. Also, the Her2 level in test [2] is 110% (inactive). The differential viability (reversal) in test [6] (H69AR cells + 2 uM doxorubicin) is -2.33% (inactive). Moreover, the inhibition was -4.25% (inactive) in test [7] and -0.95% (inactive) in test [8].
For `COCCNC(=O)CSc1nc(-c2ccc(OC)c(OC)c2)cc(C(F)(F)F)n1`, the viability in test [1] was 98.5%; in test [3], 98.5% (inactive); in test [4], 101% (inactive); in test [5] it was 89% (inactive); in test [6] (setting [9]), 100%; in test [6] (setting [10]), 89%. Also, the Her2 level in test [2] was 94% (inactive). The differential viability (reversal) in test [6] (H69AR cells + 2 uM doxorubicin) was -11.1% (inactive). Moreover, the inhibition in test [7] was 1.84% (inactive); in test [8] it was -2.3% (inactive).
As to `O=C(CSc1nnc(-c2ccccc2)c(-c2ccccc2)n1)N1CCOCC1`, the viability in test [1] is 97%; in test [3] it was 97% (inactive); in test [4] it was 101% (inactive); in test [5], 85.3% (inactive); in test [6] (setting [9]) it was 72.5%; in test [6] (setting [10]), 85.3%. Also, in test [2], the Her2 level is 93% (inactive). For the same compound, the differential viability (reversal) in test [6] (H69AR cells + 2 uM doxorubicin) was 12.8% (inactive). Besides, the figures for the inhibition in test [7] and in test [8] were 0% (inactive) and -5.48% (inactive), respectively.
For `Cc1ccc(CSC2=NCCN2C(=O)C2CC2)cc1`, the viability in test [1] was 100%; in test [3], 100% (inactive); in test [4], 83.3% (inactive); in test [5] it was 97% (inactive); in test [6] (setting [9]), 86.3%; in test [6] (setting [10]) it was 97%. The Her2 level in test [2] was 88% (inactive). Further, the differential viability (reversal) in test [6] (H69AR cells + 2 uM doxorubicin) is 10.7% (inactive). For the same compound, the inhibition in test [7] was -8.11% (inactive); in test [8] it was 8.57% (inactive).
In the case of `Cc1cccc(N2CN=c3s/c(=C\c4ccncc4)c(=O)n3C2)c1`, the viability was 86.5% in test [1]; 86.5% (inactive) in test [3]; 77.4% (inactive) in test [4]; 80.8% (inactive) in test [5]; 91% in test [6] (setting [9]); 80.8% in test [6] (setting [10]). The Her2 level in test [2] is 68% (inactive). Besides, the differential viability (reversal) in test [6] (H69AR cells + 2 uM doxorubicin) is -10.2% (inactive). For the same compound, the results for the inhibition in test [7] and in test [8] were -1.32% (inactive) and -2.42% (inactive), respectively.
Turning to `CCCCOn1c(C)c(C(=O)OCC)c2c3nonc3ccc21`, the viability in test [1] is 98.5%; in test [3], 98.5% (inactive); in test [4] it was 63.5% (inactive); in test [5] it was 83.5% (inactive); in test [6] (setting [9]) it was 68.6%; in test [6] (setting [10]), 83.5%. The Her2 level in test [2] was 114% (inactive). In test [6] (H69AR cells + 2 uM doxorubicin), the differential viability (reversal) was 15% (inactive). For the same compound, the inhibition in test [7] was 4.4% (inactive); in test [8], 27.6% (inactive).
With `Cc1cc(C)c(C)c(S(=O)(=O)Nc2ccc(O)cc2)c1C`, the viability in test [1] is 100%; in test [3], 100% (inactive); in test [4], 96.6% (inactive); in test [5], 96.8% (inactive); in test [6] (setting [9]), 82.7%; in test [6] (setting [10]), 96.8%. For the same compound, in test [2], the Her2 level was 87.5% (inactive). In addition, the differential viability (reversal) in test [6] (H69AR cells + 2 uM doxorubicin) is 14.1% (inactive). Further, the results for the inhibition in test [7] and in test [8] were -4.4% (inactive) and -1.61% (inactive), respectively.
`COc1ncnc2c1N=C1CC(C)(C)CC(N)=C1S2`: the viability in test [1] was 92.5%; in test [3], 92.5% (inactive); in test [4], 99% (inactive); in test [5] it was 87.5% (inactive); in test [6] (setting [9]) it was 82.8%; in test [6] (setting [10]), 87.5%. The Her2 level in test [2] is 86% (inactive). The differential viability (reversal) in test [6] (H69AR cells + 2 uM doxorubicin) was 4.68% (inactive). Besides, the inhibition in test [7] is -5.07% (inactive); in test [8] it was -2.3% (inactive).
Take `CCNC(=O)C1CC(=O)N(Cc2ccc3c(c2)OCO3)C(=Nc2ccc(F)cc2)S1` (stereo not given): the viability in test [1] was 124%; in test [3], 124% (inactive); in test [4], 85.6% (inactive); in test [5], 82.6% (inactive); in test [6] (setting [9]), 87.8%; in test [6] (setting [10]) it was 82.6%. For the same compound, the Her2 level in test [2] is 112% (inactive). In test [6] (H69AR cells + 2 uM doxorubicin), the differential viability (reversal) was -5.16% (inactive). Moreover, the values for the inhibition in test [7] and in test [8] were -6.58% (inactive) and -6.98% (inactive), respectively.
Take `O=C(c1cn(-c2ccccc2)nc1-c1cccs1)N1CCN(c2ccccn2)CC1`: the viability in test [1] was 101%; in test [3] it was 101% (inactive); in test [4] it was 72.4% (inactive); in test [5] it was 45.1% (active); in test [6] (setting [9]), 85.1%; in test [6] (setting [10]), 45.1%. The Her2 level in test [2] was 79.5% (inactive). Also, in test [6] (H69AR cells + 2 uM doxorubicin), the differential viability (reversal) was -40% (inactive). In addition, the inhibition in test [7] is -3.29% (inactive); in test [8], -2.38% (inactive).
As for `CC(=O)O[C@H]1CSC[C@H]1NC(=O)c1ccccc1`, the viability was 98.5% in test [1]; 98.5% (inactive) in test [3]; 101% (inactive) in test [4]; 99.8% (inactive) in test [5]; 88.8% in test [6] (setting [9]); 99.8% in test [6] (setting [10]). In addition, in test [2], the Her2 level was 97% (inactive). Also, the differential viability (reversal) in test [6] (H69AR cells + 2 uM doxorubicin) was 11% (inactive). The inhibition in test [7] is -2.13% (inactive); in test [8], -1.77% (inactive).

Values taken from PubChem BioAssay.
